In ChEMBL document CHEMBL1671752, “Genotypic characterization of UL23 thymidine kinase and UL30 DNA polymerase of clinical isolates of herpes simplex virus: natural polymorphism and mutations associated with resistance to antivirals” (Antimicrob Agents Chemother, 2010):

Experiments:
Human alphaherpesvirus 1 [1] = assay: Antiviral activity against Herpes simplex virus 1 isolate 1 harboring C6G N23S K36E L42P G240E A265T and A207P mutations in thymidine kinase and S33G, A330R, N425T, V905M mutations in DNA polymerase infected in african green monkey Vero cells by plaque reduction assay; type: functional, organism-based; details: Human alphaherpesvirus 1, isolate 1, Vero
Summary of the method: (§1)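 EC50 by plaque reduction assay in Vero cells against acyclovir and foscarnet. Vero cells grown in RPMI 1640 with 2% fetal bovine serum, 2 mM glutamine, 20 μg/ml vancomycin and 20 μg/ml amikacin. KOS (HSV-1) and gHSV2 (HSV-2) run as susceptible controls in each assay. […] HSV type confirmed by immunofluorescence with type-specific monoclonal antibodies.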

Human alphaherpesvirus 1 [2] = assay: Antiviral activity against Herpes simplex virus 1 isolate 3 harboring N23S, K36E, R89Q, A265T, Y53D mutations in thymidine kinase and S33G, A330R, V905M, E1005K mutations in DNA polymerase infected in african green monkey Vero cells by plaque reduction assay; type: functional, organism-based; details: Human alphaherpesvirus 1, isolate 3, Vero; summary of the method: as §1
Human alphaherpesvirus 1 [3] = assay: Antiviral activity against Herpes simplex virus 1 isolate 4 harboring N23S, K36E -1C 553 = frameshift mutations in thymidine kinase and S33G, A330R, A899V, L1188F mutations in DNA polymerase infected in african green monkey Vero cells by plaque reduction assay; type: functional, organism-based; details: Human alphaherpesvirus 1, isolate 4, Vero; summary of the method: as §1
Human alphaherpesvirus 1 [4] = assay: Antiviral activity against Herpes simplex virus 1 isolate 5 harboring N23S, K36E, A192V, G251C, A265T, V267L, P268T, -1G 856 = frameshift mutations in thymidine kinase and A330R, V905M, T1208A, H98Y mutations in DNA polymerase infected in african green monkey Vero cells by plaque reduction assay; type: functional, organism-based; details: Human alphaherpesvirus 1, isolate 5, Vero; summary of the method: as §1
Human alphaherpesvirus 1 [5] = assay: Antiviral activity against Herpes simplex virus 1 isolate 6 harboring N23S, K36E, R89Q, +1G 437-438 = Stop 225 mutations in thymidine kinase and S33G, A330R, A646T, S1123L, P1124H, T1208A, R1229I mutations in DNA polymerase infected in african green monkey Vero cells by plaque reduction assay; type: functional, organism-based; details: Human alphaherpesvirus 1, isolate 6, Vero; summary of the method: as §1
Human alphaherpesvirus 1 [6] = assay: Antiviral activity against Herpes simplex virus 1 isolate 7 harboring N23S, K36E, R89Q, +1C 464-465 = Stop 228 mutations in thymidine kinase and S33G, A330R, P1124H, T1208A, A870G mutations in DNA polymerase infected in african green monkey Vero cells by plaque reduction assay; type: functional, organism-based; details: Human alphaherpesvirus 1, isolate 7, Vero; summary of the method: as §1
Human alphaherpesvirus 1 [7] = assay: Antiviral activity against Herpes simplex virus 1 isolate 8 harboring N23S, K36E, R89Q, +1G 437-438 = Stop 228 mutations in thymidine kinase and A330R, P875S, V905M, P1124H, T1208A mutations in DNA polymerase infected in african green monkey Vero cells by plaque reduction assay; type: functional, organism-based; details: Human alphaherpesvirus 1, isolate 8, Vero; summary of the method: as §1
Human alphaherpesvirus 1 [8] = assay: Antiviral activity against Herpes simplex virus 1 isolate 9 harboring N23S, K36E, R89Q, +1G 437-438 = Stop 228 mutations in thymidine kinase and S33G, A330R, V905M, A1203T, T1208A mutations in DNA polymerase infected in african green monkey Vero cells by plaque reduction assay; type: functional, organism-based; details: Human alphaherpesvirus 1, isolate 9, Vero; summary of the method: as §1
Human alphaherpesvirus 1 [9] = assay: Antiviral activity against Herpes simplex virus 1 isolate 10 harboring N23S, K36E, R89Q, A265T C336Y mutations in thymidine kinase and S33G, A330R, V905M mutations in DNA polymerase infected in african green monkey Vero cells by plaque reduction assay; type: functional, organism-based; details: Human alphaherpesvirus 1, isolate 10, Vero; summary of the method: as §1
Human alphaherpesvirus 1 [10] = assay: Antiviral activity against Herpes simplex virus 1 isolate 11 harboring N23S, K36E, G251C, A265T, P268T, R176W mutations in thymidine kinase and S33G, A330R, P1124H, T1208A, S724N, V117L, L267M mutations in DNA polymerase infected in african green monkey Vero cells by plaque reduction assay; type: functional, organism-based; details: Human alphaherpesvirus 1, isolate 11, Vero; summary of the method: as §1
Human alphaherpesvirus 2 [11] = assay: Antiviral activity against Herpes simplex virus 2 isolate 12 harboring G39E, N78D, L140F, S66P, A72S mutations in thymidine kinase and A9T, P15S, L60P mutations in DNA polymerase infected in african green monkey Vero cells by plaque reduction assay; type: functional, organism-based; details: Human alphaherpesvirus 2, isolate 12, Vero; summary of the method: as §1
Human alphaherpesvirus 2 [12] = assay: Antiviral activity against Herpes simplex virus 2 isolate 13 harboring, M183I mutations in thymidine kinase and A9T, P15S, R41H, L60P, E139K, A232T mutations in DNA polymerase infected in african green monkey Vero cells by plaque reduction assay; type: functional, organism-based; details: Human alphaherpesvirus 2, isolate 13, Vero; summary of the method: as §1
Human alphaherpesvirus 2 [13] = assay: Antiviral activity against Herpes simplex virus 2 isolate 14 harboring G39E, N78D, M70R mutations in thymidine kinase and A724V mutations in DNA polymerase infected in african green monkey Vero cells by plaque reduction assay; type: functional, organism-based; details: Human alphaherpesvirus 2, isolate 14, Vero; summary of the method: as §1
Human alphaherpesvirus 2 [14] = assay: Antiviral activity against Herpes simplex virus 2 isolate 15 harboring R221H mutations in thymidine kinase and A9T, P15S, L60P mutations in DNA polymerase infected in african green monkey Vero cells by plaque reduction assay; type: functional, organism-based; details: Human alphaherpesvirus 2, isolate 15, Vero; summary of the method: as §1
Human alphaherpesvirus 2 [15] = assay: Antiviral activity against Herpes simplex virus 2 isolate 16 harboring D137Stop mutations in thymidine kinase and A9T, P15S, L60P mutations in DNA polymerase infected in african green monkey Vero cells by plaque reduction assay; type: functional, organism-based; details: Human alphaherpesvirus 2, isolate 16, Vero; summary of the method: as §1
Human alphaherpesvirus 2 [16] = assay: Antiviral activity against Herpes simplex virus 2 isolate 17 harboring G39E, N78D Q222Stop mutations in thymidine kinase and A9T, P15S, L60P, T801P mutations in DNA polymerase infected in african green monkey Vero cells by plaque reduction assay; type: functional, organism-based; details: Human alphaherpesvirus 2, isolate 17, Vero; summary of the method: as §1
Human alphaherpesvirus 2 [17] = assay: Antiviral activity against Herpes simplex virus 2 isolate 18 harboring A27T, G39E, N78D, -1C 556 = Stop 263, S29A mutations in thymidine kinase and A9T, P15S, L60P, E678G, del, DD676-677 mutations in DNA polymerase infected in african green monkey Vero cells by plaque reduction assay; type: functional, organism-based; details: Human alphaherpesvirus 2, isolate 18, Vero; summary of the method: as §1
Human alphaherpesvirus 2 [18] = assay: Antiviral activity against Herpes simplex virus 2 isolate 19 harboring G39E, +2G 439-440 = Stop 184 mutations in thymidine kinase and A9T, P15S, L60P, del, DGDE683-686 mutations in DNA polymerase infected in african green monkey Vero cells by plaque reduction assay; type: functional, organism-based; details: Human alphaherpesvirus 2, isolate 19, Vero; summary of the method: as §1
Human alphaherpesvirus 2 [19] = assay: Antiviral activity against Herpes simplex virus 2 isolate 20 harboring G39E, -1C 467 = Stop 183 mutations in thymidine kinase and A9T, P15S, L60P, E139K, T801P mutations in DNA polymerase infected in african green monkey Vero cells by plaque reduction assay; type: functional, organism-based; details: Human alphaherpesvirus 2, isolate 20, Vero; summary of the method: as §1
Human alphaherpesvirus 2 [20] = assay: Antiviral activity against Herpes simplex virus 2 isolate 21 harboring G39E, N78D, L140F, -1C 452 = Stop 183 mutations in thymidine kinase and P15S, L60P, E678G mutations in DNA polymerase infected in african green monkey Vero cells by plaque reduction assay; type: functional, organism-based; details: Human alphaherpesvirus 2, isolate 21, Vero; summary of the method: as §1
Human alphaherpesvirus 2 [21] = assay: Antiviral activity against Herpes simplex virus 2 isolate 22 harboring G39E, N78D, L140F, +1G 439-440 = Stop 229 mutations in thymidine kinase and A9T, P15S, L60P, E678G, Y823C mutations in DNA polymerase infected in african green monkey Vero cells by plaque reduction assay; type: functional, organism-based; details: Human alphaherpesvirus 2, isolate 22, Vero; summary of the method: as §1
Human alphaherpesvirus 2 [22] = assay: Antiviral activity against Herpes simplex virus 2 isolate 23 harboring G39E, N78D, L140F, +1G 439-440 = Stop 229 mutations in thymidine kinase and A9T, P15S, L60P, I291V mutations in DNA polymerase infected in african green monkey Vero cells by plaque reduction assay; type: functional, organism-based; details: Human alphaherpesvirus 2, isolate 23, Vero; summary of the method: as §1
Human alphaherpesvirus 2 [23] = assay: Antiviral activity against Herpes simplex virus 2 isolate 24 harboring G39E, -1G 440 = Stop 229 mutations in thymidine kinase and A9T, P15S, L60P, E139K, H837R mutations in DNA polymerase infected in african green monkey Vero cells by plaque reduction assay; type: functional, organism-based; details: Human alphaherpesvirus 2, isolate 24, Vero; summary of the method: as §1
Human alphaherpesvirus 2 [24] = assay: Antiviral activity against Herpes simplex virus 2 isolate 25 harboring I101S mutations in thymidine kinase and D785N, V544A mutations in DNA polymerase infected in african green monkey Vero cells by plaque reduction assay; type: functional, organism-based; details: Human alphaherpesvirus 2, isolate 25, Vero; summary of the method: as §1
Human alphaherpesvirus 1 [25] = assay: Antiviral activity against Herpes simplex virus 1 isolate 2 harboring C6G, N23S, K36E, R41H, A192V, A265T, L170P mutations in thymidine kinase and S33G, A330R, V905M, T1208A mutations in DNA polymerase infected in african green monkey Vero cells by plaque reduction assay; details: Human alphaherpesvirus 1, isolate 2, Vero

| SMILES | EC50 (Human alphaherpesvirus 1 [1]) [µM] | EC50 (Human alphaherpesvirus 1 [2]) [µM] | EC50 (Human alphaherpesvirus 1 [3]) [µM] | EC50 (Human alphaherpesvirus 1 [4]) [µM] | EC50 (Human alphaherpesvirus 1 [5]) [µM] | EC50 (Human alphaherpesvirus 1 [6]) [µM] | EC50 (Human alphaherpesvirus 1 [7]) [µM] | EC50 (Human alphaherpesvirus 1 [8]) [µM] | EC50 (Human alphaherpesvirus 1 [9]) [µM] | EC50 (Human alphaherpesvirus 1 [10]) [µM] | EC50 (Human alphaherpesvirus 2 [11]) [µM] | EC50 (Human alphaherpesvirus 2 [12]) [µM] | EC50 (Human alphaherpesvirus 2 [13]) [µM] | EC50 (Human alphaherpesvirus 2 [14]) [µM] | EC50 (Human alphaherpesvirus 2 [15]) [µM] | EC50 (Human alphaherpesvirus 2 [16]) [µM] | EC50 (Human alphaherpesvirus 2 [17]) [µM] | EC50 (Human alphaherpesvirus 2 [18]) [µM] | EC50 (Human alphaherpesvirus 2 [19]) [µM] | EC50 (Human alphaherpesvirus 2 [20]) [µM] | further results |
| --- | --- | --- | --- | --- | --- | --- | --- | --- | --- | --- | --- | --- | --- | --- | --- | --- | --- | --- | --- | --- | --- |
| Nc1nc2c(ncn2COCCO)c(=O)[nH]1 [ACYCLOVIR] | > 50 | 35 | 16 | 16 | 26 | 31 | 10 | > 50 | 22 | > 50 | 43 | 33 | 24 | 11 | > 50 | > 50 | 18 | > 50 | > 50 | > 50 | EC50 (Human alphaherpesvirus 2 [21]): > 50 µM; EC50 (Human alphaherpesvirus 2 [22]): > 50 µM; EC50 (Human alphaherpesvirus 2 [23]): > 50 µM; EC50 (Human alphaherpesvirus 2 [24]): 42 µM; EC50 (Human alphaherpesvirus 1 [25]): 11 µM |
| O=C(O)P(=O)(O)O [FOSCARNET] | < 66 | < 66 | < 66 | < 66 | < 66 | < 66 | < 66 | 106 | < 66 | 644 | < 66 | < 66 | 92 | 99 | < 66 | < 66 | < 66 | < 66 | < 66 | 89 | EC50 (Human alphaherpesvirus 2 [21]): 76 µM; EC50 (Human alphaherpesvirus 2 [22]): < 66 µM; EC50 (Human alphaherpesvirus 2 [23]): < 66 µM; EC50 (Human alphaherpesvirus 2 [24]): 145 µM; EC50 (Human alphaherpesvirus 1 [25]): < 66 µM |
